pIC50: −log10 of the molar value.

Results on seven compounds are retold here after ChEMBL document CHEMBL1208690, “A novel aryl-hydrazide from the marine lichen Lichina pygmaea: isolation, synthesis of derivatives, and cytotoxicity assays” (Bioorg Med Chem Lett, 2010).

The test system of assay [1] is A-375. Put plainly: Cytotoxicity activity against human A375 cells after 24 hrs by NRU assay. The assay is classed as functional, cell-based. To be noted: A-375, 24 h. In outline:
(§1)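 Neutral red uptake assay. A375 cells were seeded at 12×10³ and B16 at 10×10³ cells/well, then incubated 24 h at 37 °C in humidified 5% CO₂. Cells were exposed to compound dilutions in RPMI for 24 or 48 h. Dye was extracted with ethanol/acetic acid/water (50:1:49) and A540 read. IC50 was taken graphically from concentration-effect curves.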

In assay [2] the test system is A-375. Briefly: Cytotoxicity activity against human A375 cells at 50 uM after 24 hrs by NRU assay. The assay is classed as functional. To be noted: A-375, 24 h. The method in brief: as §1
Assay [3] concerns A-375. Put plainly: Cytotoxicity activity against human A375 cells after 48 hrs by NRU assay. Format: functional, cell-based. To be noted: A-375, 48 h. The method in brief: as §1
For assay [4], the system named is A-375. Put plainly: Cytotoxicity activity against human A375 cells at 50 uM after 48 hrs by NRU assay. To be noted: A-375, 48 h. The assay is classed as functional. In outline: as §1
In assay [5] the test system is B16. Put plainly: Cytotoxicity activity against mouse B16 cells after 24 hrs by NRU assay. The assay is classed as functional, cell-based. To be noted: B16, 24 h. The method in brief: as §1
For assay [6], the system named is B16. Put plainly: Cytotoxicity activity against mouse B16 cells at 50 uM after 24 hrs by NRU assay. Format: functional. The conditions noted are these: B16, 24 h. In outline:
as §1

The subject of assay [7] is B16. Put plainly: Cytotoxicity activity against mouse B16 cells after 48 hrs by NRU assay. The assay is classed as functional, cell-based. The conditions noted are these: B16, 48 h. The method in brief:
as §1

The test system of assay [8] is B16. Briefly: Cytotoxicity activity against mouse B16 cells at 50 uM after 48 hrs by NRU assay. Format: functional. To be noted: B16, 48 h. In outline: as §1

The term pIC50 denotes the IC50 on a negative log10 scale, so that one unit is a factor of ten. In general, inhibition refers to the percentage by which the read-out fell short of the control. High values mean strong suppression, low ones little suppression. Regarding `N[C@@H](CCC(=O)NNc1ccc(O)cc1)C(=O)O` [XANTHODERMINE], the negative-log IC50 (pIC50) in assay [1] was less than 4.30; in assay [3] it was less than 4.30; in assay [5] it was 5.80; in assay [7], 6.15. The inhibition at 50 µM in assay [2] came to 12%; in assay [4], 31%; in assay [6] it was 100%; in assay [8], 100%.

For `O=C(CC[C@H](NC(=O)OCc1ccccc1)C(=O)OCc1ccccc1)NNc1cccc(OCc2ccccc2)c1`, the pIC50 is 4.55 in assay [1], 4.54 in assay [3], 5.10 in assay [5] and 4.84 in assay [7]. In addition, the inhibition at 50 µM in assay [2] was 80%; in assay [4], 73%; in assay [6], 100%; in assay [8] it was 100%.

Consider `COc1cc([C@@H]2c3cc4c(cc3[C@@H](O[C@@H]3O[C@@H]5CO[C@@H](C)O[C@H]5[C@H](O)[C@H]3O)[C@H]3COC(=O)[C@H]23)OCO4)cc(OC)c1O` [ETOPOSIDE], for which the negative logarithm of the IC50 (pIC50) is 4.72 in assay [1], 4.92 in assay [3], 5.05 in assay [5] and 6.89 in assay [7]. The inhibition at 50 µM in assay [2], in assay [4], in assay [6] and in assay [8] was 100% throughout.

In the case of `COC1=C(NC(CO)CO)C[C@@](O)(CO)CC1=O` [MYCOSPORINE SERINOL], the negative logarithm of the IC50 (pIC50) in assay [1] is less than 4.30; in assay [3], less than 4.30; in assay [5], less than 4.30; in assay [7], 4.57. For the same compound, the inhibition at 50 µM in assay [2] amounted to 11%; in assay [4] it was 20%; in assay [6] it was 34%; in assay [8], 85%.

In the case of `O=C(CC[C@H](NC(=O)OCc1ccccc1)C(=O)OCc1ccccc1)NNc1ccc(OCc2ccccc2)cc1`, the pIC50 is less than 4.30 in assay [1], less than 4.30 in assay [3], 5.30 in assay [5] and 6.22 in assay [7]. Further, the inhibition at 50 µM was determined as 4% in assay [2], 19% in assay [4], 100% in assay [6] and 100% in assay [8].

Take `O=C(CC[C@H](NC(=O)OCc1ccccc1)C(=O)OCc1ccccc1)NNc1ccccc1OCc1ccccc1`: the pIC50 in assay [1] is 4.54; in assay [3] it was 4.52; in assay [5], 4.68; in assay [7] it was 4.82. In addition, the inhibition at 50 µM in assay [2] was found to be 77%; in assay [4], 69%; in assay [6] it was 96%; in assay [8], 100%.

`N[C@@H](CCC(=O)NNc1cccc(O)c1)C(=O)O`: the pIC50 was less than 4.30 in assay [1], less than 4.30 in assay [3], 4.92 in assay [5] and 4.92 in assay [7]. The inhibition at 50 µM turned out to be 8% in assay [2], 14% in assay [4], 100% in assay [6] and 100% in assay [8].
